The source of these data is PubChem BioAssay.

The source made the active and inactive calls.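 The calls were made as follows, unless noted: active = fluorescence slope higher than the sample average by over 3 SD (cut at about -0.22 in these data, passing the limit was not always enough); inactive = the rest.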

A short description of experiment [1]: inhibitors of TNFa-induced NFkB p65 translocation, primary screen, imaging, HUVEC, MLSMR starter and 10KST1 sets (AID 438;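 active = inhibition above 20% together with a positive visual image hit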;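 also: compound added about 3h40 before a 20 min TNFalpha stimulation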;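 as to inhibition: signal is the nuclear over cytoplasmic p65 intensity ratio per well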). The following applies: HUVEC TNFa-induced p65 nuclear translocation; cell count: measured here: nuclei count (cytotoxicity indicator), at 2.08 µM; inhibition: at 2 µM, stronger effect = higher value, 0% TNFa-plus-vehicle, 100% no-TNFa wells.
Experiment [2] is described as follows: inhibitors of E-selectin induction by TNFa, primary screen, imaging, HUVEC, immunofluorescence, MLSMR starter and 10KST1 sets (AID 487;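 active = visually confirmed hit in the image check and inhibition above 20%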;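 as to inhibition: signal is fraction of cell area covered by stained E-selectin grains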;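 as to nuclei count: 100% = median nuclei count of all wells on the same plate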). The following applies: HUVEC TNFalpha-induced E-selectin immunofluorescence imaging, at 2 µM; inhibition: stronger effect = higher value; nuclei count: measured here: cell number, toxicity.
Experiment [3] can be described thus: DUSP6 inhibitors restoring Erk phosphorylation by chemical complementation, primary imaging in DUSP6-transfected HeLa (AID 609;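 active = compounds giving at least 50% inhibition in the cell-based MKP-3 phosphatase rescue imaging test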;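 as to inhibition: phospho-Erk level distribution per well compared with pooled transfected vehicle control wells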). The following applies: HeLa MKP-3 transfected, phospho-Erk imaging KS statistic, at 10 µM, cells stimulated with TPA for 15 min.
The target in experiment [4] is Dual specificity protein phosphatase 6 (Homo sapiens) (UniProt Q16828). The experiment is described as above. The following applies: HeLa MKP-3 transfected, phospho-Erk imaging KS statistic; at 10 µM; stronger effect = higher value; cells stimulated with TPA for 15 min.
The target in experiment [5] is Voltage-gated potassium channel subunit beta-2 (Rattus norvegicus) (UniProt P62483). As to the kind of experiment: KvBeta enzyme negative modulators, primary screen, biochemical, NADPH fluorescence (AID 622).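 Also: slope of raw intensity against log time taken from 70 to 1610 s.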 The following applies: recombinant KvBeta, 4-cyanobenzaldehyde reduction, at 10 µM, stronger effect = higher value.
Experiment [6] shares this target. Briefly: KvBeta positive modulators, primary screen, biochemical, NADPH fluorescence (AID 623;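 active = NADPH fluorescence slope more negative than the mean of all samples by about 3 SD, 99.7% confidence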;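 also: fluorescence intensity change per second fitted from 20 to 320 s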). To be noted: Recombinant KvBeta, NADPH fluorescence decrease slope, 10 min; at 10 µM; stronger effect = lower value.
The target of experiment [7] is Muscarinic acetylcholine receptor M4 (Homo sapiens) (UniProt P08173). As to the kind of experiment: compounds altering M4/GIRK thallium flux, either direction, primary screen, M4 allosteric agonist project, cell-based, HEK293 M4/GIRK, BTC-AM (AID 625;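 active = fluorescence slope after compound addition differing from the mean of all tested samples at 99.7% confidence, mostly higher but some lower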;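 also: thallium influx through GIRK channels coupled to M4 in HEK293 cells with BTC-AM dye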). To be noted: at 10 µM, actives lie on both sides. The method, boiled down: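 Material: M4/GIRK1/GIRK2 stable HEK293 cell line. Medium: pH 7.3 thallium assay buffer. Dosing: single compound concentration, 10 µM final. Schedule: 1 h dye loading, 2 min kinetic read. Measured by: kinetic fluorescence with BTC-AM dye. Read-out: post-addition slope, 15–24 s, of baseline-normalized fluorescence. Benchmarks: carbachol and DMSO controls.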

Experiment [8] is described as follows: inhibitors of larval lipid processing in zebrafish, primary screen, whole organism, PED6 fluorescence, gall bladder and intestine (AID 686;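 active = a full or partial loss of lipid-probe fluorescence in the fish gall bladder, intestine or both, judged by eye; inactive = no fluorescence loss, or compound toxic to the fish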;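 also: larvae 5 to 7 days old with five fish per well; signal comes from phospholipase A2 cleavage of quenched PED6 carried via bile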). The following applies: Zebrafish larvae PED6 lipid processing, fluorescence scoring; screened at 20 µM (by protocol). The method, boiled down: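 System: live zebrafish larvae aged 5-7 days, whole organism; measure: graded gall bladder and intestinal fluorescence inhibition per well; incubation: overnight exposure; reagent: ingested quenched lipid PED6 at 100 nM; signal: By-eye fluorescence microscopy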

Experiment [9] in a line: inhibitors of Chlamydomonas gravitaxis, primary screen, whole organism, Chlamydomonas reinhardtii, WT vs cilia-less mutant, absorbance, 96-well (AID 463189;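 active = inhibition at or above 50% relative to wild type and mutant plate controls; inactive = inhibition below 50%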;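 also: 0% = wild type cc124 cells in DMSO and 100% = ciliumless bld1 mutant cells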). To be noted: OD600 absorbance, 2 days, at 10 µM, stronger effect = higher value.
The mark [10] stands for this setting: measured here: cell density z-score.
Where [11] appears, read: measured here: nuclear c-Myc green intensity z-score.
[12] abbreviates: measured here: nuclear pErk red intensity z-score, stronger effect = higher value.

Dual specificity protein phosphatase 6 (Homo sapiens), sequence (Q16828 whole entry, looked up): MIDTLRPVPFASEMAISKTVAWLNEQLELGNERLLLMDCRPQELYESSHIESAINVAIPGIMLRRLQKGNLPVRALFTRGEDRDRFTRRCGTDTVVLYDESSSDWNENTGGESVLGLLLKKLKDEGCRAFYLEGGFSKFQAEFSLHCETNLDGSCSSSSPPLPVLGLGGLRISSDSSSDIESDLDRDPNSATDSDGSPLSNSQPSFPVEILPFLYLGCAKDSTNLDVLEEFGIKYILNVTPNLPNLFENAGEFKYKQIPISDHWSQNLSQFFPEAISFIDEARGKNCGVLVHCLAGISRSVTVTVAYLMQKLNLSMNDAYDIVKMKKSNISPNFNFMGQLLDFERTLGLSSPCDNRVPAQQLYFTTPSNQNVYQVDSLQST
Muscarinic acetylcholine receptor M4 (Homo sapiens), sequence (P08173 whole entry, looked up): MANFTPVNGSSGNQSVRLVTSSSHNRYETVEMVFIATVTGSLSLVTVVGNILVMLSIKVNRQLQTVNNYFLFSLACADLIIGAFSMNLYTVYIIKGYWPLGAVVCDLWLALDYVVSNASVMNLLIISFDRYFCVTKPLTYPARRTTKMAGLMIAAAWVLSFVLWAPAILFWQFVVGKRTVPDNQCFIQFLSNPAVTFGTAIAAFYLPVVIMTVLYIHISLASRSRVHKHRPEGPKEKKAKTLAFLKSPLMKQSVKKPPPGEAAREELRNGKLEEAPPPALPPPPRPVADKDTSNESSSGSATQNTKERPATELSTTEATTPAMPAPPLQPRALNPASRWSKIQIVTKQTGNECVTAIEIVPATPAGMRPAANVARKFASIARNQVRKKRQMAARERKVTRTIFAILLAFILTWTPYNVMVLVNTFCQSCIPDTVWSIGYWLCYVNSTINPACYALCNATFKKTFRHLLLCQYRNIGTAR
Voltage-gated potassium channel subunit beta-2 (Rattus norvegicus), sequence (P62483 whole entry, looked up): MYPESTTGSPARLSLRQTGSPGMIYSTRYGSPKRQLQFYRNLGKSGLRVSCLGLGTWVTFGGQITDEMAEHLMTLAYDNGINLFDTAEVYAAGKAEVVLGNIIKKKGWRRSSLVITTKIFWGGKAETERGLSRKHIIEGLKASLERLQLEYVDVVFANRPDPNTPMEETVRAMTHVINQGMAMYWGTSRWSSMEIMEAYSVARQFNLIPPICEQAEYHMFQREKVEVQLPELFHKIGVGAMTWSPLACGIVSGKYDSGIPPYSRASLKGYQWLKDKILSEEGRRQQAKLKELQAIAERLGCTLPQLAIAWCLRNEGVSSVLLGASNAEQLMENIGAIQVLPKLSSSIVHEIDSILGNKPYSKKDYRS

As a reminder, the inhibition is the change of the read-out against control, counted positive when it falls. Regarding `O=S(=O)(/C=C/c1ccccc1)Nc1ccc2c(c1)OCO2`, the cell count in experiment [1] stood at 371. For the same molecule, the inhibition was -6.3% (inactive) in [1], -96.3% (inactive) in experiment [2], -2.59% (inactive) in [4] and 4.72% (inactive) in [9]. This molecule came in with a nuclei count in experiment [2] of 154%. The z-score is 0.539 in experiment [3] (setting [10]), -2 in [3] (setting [11]) and 0.714 in experiment [3] (setting [12]). The fluorescence slope in experiment [5] is -0.476 (inactive); in [7] it was 0.00384 (inactive). Also, the NADPH fluorescence slope in [6] is -9.8e-05 (inactive). Also, the call in experiment [8] was inactive.
With `CC(C)Cc1[nH]c(=O)c(C#N)c2c1COC(C)(C)C2`, the cell count in experiment [1] stood at 568. Also, the inhibition is -11.1% (inactive) in [1], -69.9% (inactive) in experiment [2], -13.3% (inactive) in experiment [4] and 23.1% (inactive) in [9]. The same molecule registered a nuclei count in [2] of 141%. Further, the results for the z-score in experiment [3] (setting [10]), in [3] (setting [11]) and in experiment [3] (setting [12]) were 0.028, -0.951 and -0.389, respectively. Besides, the fluorescence slope in experiment [5] was -0.43 (inactive); in [7], 0.00369 (inactive). In experiment [6], the NADPH fluorescence slope was -5.3e-05 (inactive). Further, the molecule was classed as inactive in experiment [8].
With `O=C(NCc1ccccn1)c1ccc(=O)oc1`, the cell count in experiment [1] was found to be 758. The inhibition in experiment [1] was 8.2% (inactive); in experiment [2], -1.5% (inactive); in experiment [4] it was -3.95% (inactive); in experiment [9] it was 17.3% (inactive). The same molecule yielded a nuclei count in experiment [2] of 151%. The z-score was 0.015 in experiment [3] (setting [10]), 0.178 in experiment [3] (setting [11]) and -0.703 in experiment [3] (setting [12]). For the same molecule, the fluorescence slope in experiment [5] was -0.48 (inactive); in experiment [7] it was 0.00585 (inactive). Moreover, in [6], the NADPH fluorescence slope was -4.4e-05 (inactive). Besides, in experiment [8], the result was inactive.
Consider `COc1ccc(C2C=C(c3ccc(C)cc3)Nc3ncnn32)cc1` (stereo unspecified), for which, in [1], the cell count was determined as 538. Moreover, the inhibition in experiment [1] was 0.8% (inactive); in [2], 22.6% (inactive); in [4], -3.97% (inactive); in [9], 2.98% (inactive). In [2], this molecule displayed a nuclei count of 156%. For the same molecule, the z-score in experiment [3] (setting [10]) was -1.85; in experiment [3] (setting [11]), 1.16; in [3] (setting [12]), 0.377. The fluorescence slope is -0.0165 (inactive) in experiment [5] and 0.00462 (inactive) in experiment [7]. Besides, the NADPH fluorescence slope in experiment [6] was -1.6e-05 (inactive). Besides, in [8], the outcome was inactive.
For the molecule `CN(C)CCCn1c(NC(=O)C2CCCCC2)nc2ccccc21`, the cell count in [1] was 672. Also, the inhibition in experiment [1] is 9.7% (inactive); in experiment [2] it was -32.4% (inactive); in experiment [4] it was -3.95% (inactive); in experiment [9], -0.148% (inactive). Moreover, the nuclei count in experiment [2] turned out to be 112%. Besides, the z-score in [3] (setting [10]) is 0.036; in [3] (setting [11]) it was -0.199; in experiment [3] (setting [12]) it was -1.54. In addition, the fluorescence slope in experiment [5] was -0.437 (inactive); in experiment [7], 0.00538 (inactive). The NADPH fluorescence slope in experiment [6] is -3.5e-05 (inactive). Further, the molecule was called inactive in experiment [8].
For the molecule `Cc1cc(=O)oc(C)c1C(=O)NC1CC(C)(C)NC(C)(C)C1`, the cell count in [1] came out at 688. Moreover, the inhibition in experiment [1] was -8.3% (inactive); in [2], -70.2% (inactive); in experiment [4], -10.1% (inactive); in [9] it was 6.56% (inactive). In addition, the nuclei count in [2] is 160%. Moreover, the z-score in experiment [3] (setting [10]) is -0.541; in [3] (setting [11]), 0.659; in experiment [3] (setting [12]), 0.228. In addition, the fluorescence slope in experiment [5] was -0.463 (inactive); in [7] it was 0.00552 (inactive). The NADPH fluorescence slope in [6] was -1.7e-05 (inactive). In addition, the molecule was called inactive in experiment [8].
For the molecule `CN(C)CCCOC(=O)c1ccc(Cl)cc1Cl`, the cell count in experiment [1] is 542. Besides, the inhibition is 0% (inactive) in experiment [1], -26.6% (inactive) in [2], -2.59% (inactive) in experiment [4] and 121% (active) in experiment [9]. Also, in experiment [2], the nuclei count was 126%. In addition, the figures for the z-score in experiment [3] (setting [10]), in experiment [3] (setting [11]) and in [3] (setting [12]) were -3.39, 0.341 and 0.409, respectively. Further, the figures for the fluorescence slope in experiment [5] and in [7] were -0.49 (inactive) and 0.00455 (inactive), respectively. Moreover, the NADPH fluorescence slope in [6] was -0.0001 (inactive). For the same molecule, in [8], the molecule was called inactive.
